DAGLB inhibitor: blocks human DAGLB lipase activity; Q8NCG7; HEK293T DAGLB membrane lysate, EnzChek fluorogenic substrate; inhibition, % at 5.17 µM; actives 0.059% (n = 340,000); AID 504411; in the data active means inhibition above about 34%;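 further: 0% = enzyme with vehicle and 100% = wells lacking enzyme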
TAAR1 ag: agonists of human TAAR1. CHO RD-HGA16 TAAR1, Fluo-8 calcium fluorescence; vehicle wells 0%, saturating PEA agonist 100%. actives 0.99% (n = 360,000). activation, % at 3 µM. Q96RJ0;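 active means activation above the mean activation of all test compounds in the run plus 3 SD, cut at about 38% in these data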
Target sequence (Q96RJ0 whole entry, looked up): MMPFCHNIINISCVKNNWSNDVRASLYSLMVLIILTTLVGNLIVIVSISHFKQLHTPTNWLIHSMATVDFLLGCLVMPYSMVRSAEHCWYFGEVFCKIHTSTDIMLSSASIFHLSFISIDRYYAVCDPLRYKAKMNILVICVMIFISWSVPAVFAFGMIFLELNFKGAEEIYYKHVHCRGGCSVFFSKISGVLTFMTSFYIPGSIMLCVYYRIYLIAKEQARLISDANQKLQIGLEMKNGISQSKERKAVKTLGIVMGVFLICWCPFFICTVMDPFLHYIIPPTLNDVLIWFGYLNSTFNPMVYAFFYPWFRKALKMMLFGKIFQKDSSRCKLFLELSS
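System: CHO RD-HGA16 cells carrying human TAAR1 plus Gα16; Incubation: 17-24 h seeding, 75 min 37 °C dye, 30 min RT; Measured by: Fluo-8 fluorescence, 5 s baseline then 140 s kinetic read; Control set: DMSO and PEA EC100; Replication: single well for each compound.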
GPR7 antagonist: human neuropeptides B/W receptor 1 antagonism. P48145. GPR7-expressing cells, fluorescence antagonist assay. inhibition, % at 4.4 µM. actives 1.1% (n = 290,000); in the data active means inhibition above about 16%, passing the limit was not always enough;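 further: cells stimulated with the agonist NPW; 0% = agonist with vehicle and 100% = vehicle without agonist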
TAAR1 antagonist: antagonists of human TAAR1 | Q96RJ0 | CHO RD-HGA16 TAAR1, Fluo-8 calcium fluorescence, antagonist | inhibition, % at 3 µM | actives 1.5% (n = 360,000);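 active means inhibition above a per-plate cutoff, the mean inhibition of test compounds on that plate plus 3 SD, cut at about 49% in these data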;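 further: 0% = DMSO plus EC80 beta-PEA response and 100% = DMSO alone without agonist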
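Test system: RD-HGA16 CHO cells with stable hTAAR1 and Gα16 / Probe or stimulus: EC80 β-phenethylamine stimulus / Times: seeding 17-24 h prior, 75-min 37 °C, 30-min RT dye loading / Detection: Fluo-8 calcium-sensitive fluorescence / Read-out basis: % inhibition scaled between DMSO and EC80 PEA controls / Repeats: singlicate, one well per test compound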
MPTP block: inhibitors of mitochondrial permeability transition pore | AID 602449 | actives 1.4% (n = 360,000) | inhibition, % at 10 µM | isolated mouse mitochondria, Ca2+ swelling absorbance, 30 min;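 active means inhibition of 50% or more, scaled per plate between neutral and stimulator controls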;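 further: 0% = DMSO wells given calcium and 100% = 1 mM EGTA wells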
DAGLB inh conf: DAGLB (human) inhibition, confirmation screen | actives 73% (n = 190) | inhibition, % at 5.17 µM | AID 504445 | shares compounds with DAGLB inhibitor | HEK293T DAGLB membrane lysate, EnzChek fluorogenic substrate;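 active means mean inhibition over triplicate wells above a set limit taken from the primary lipase screen, cut at about 34% in these data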;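 further: 0% = DAGLB with DMSO and 100% = wells lacking DAGLB enzyme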
Rh123 counter: Rhodamine 123 counter-screen of mitochondrial pore hits. shares compounds with MPTP block. isolated mitochondria, membrane potential, Rhodamine 123 fluorescence. inhibition, % at 10 µM. actives 78% (n = 5,000). AID 624504;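 further: 0% = DMSO vehicle and 100% = positive control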
nonsel antag count: nonselective antagonism, TAAR1 counter-screen; counterscreen cell line, calcium fluorescence, antagonist mode; shares compounds with TAAR1 antagonist; inhibition, % at 3 µM; actives 77% (n = 2,400);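 further: CHO-Ga16 host cells stimulated with ATP at an EC80 level; 0% = agonist EC80 plus vehicle and 100% = vehicle without agonist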
TAAR1 antag conf: human TAAR1 antagonism, confirmed. actives 40% (n = 2,400). AID 651785. TAAR1-expressing cells, fluorescence antagonist read-out. shares compounds with TAAR1 antagonist. inhibition, % at 3 µM; in the data active means inhibition above about 49%;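 further: CHO-Ga16 host cells challenged with agonist PEA near its EC80; 0% = agonist at EC80 plus vehicle and 100% = vehicle with no agonist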
Ga16 ag counter-1: nonselective Ga16 agonist in TAAR1 antagonist counter-screen. actives 18% (n = 2,400). activation, % at 3 µM. AID 651953. Ga16-expressing cells, calcium fluorescence, agonist counterscreen. shares compounds with TAAR1 antagonist; in the data active means activation above about 12%;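 further: 0% = vehicle wells and 100% = saturating stimulus response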
TAAR1 ag counter: activates human TAAR1 in antagonist counter-screen | hTAAR1 cell line, fluorescence activation, agonist mode | actives 2% (n = 2,400) | shares compounds with TAAR1 antagonist | activation, % at 3 µM; in the data active means activation above about 37%;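 further: CHO cells stably expressing TAAR1 with calcium dye readout; 0% = DMSO vehicle and 100% = full agonist response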
TAAR1 ag conf: confirmation of human TAAR1 agonists | shares compounds with TAAR1 ag | CHO RD-HGA16 TAAR1, Fluo-8 calcium fluorescence; scaled: DMSO 0%, maximal phenethylamine 100% | activation, % at 3 µM | actives 82% (n = 2,400);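 active means activation above a cutoff set at the run's mean compound activation plus 3 SD, cut at about 39% in these data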
Ga16 ag counter-2: nonselective agonist in parental cells, TAAR1 agonist counter-screen. activation, % at 3 µM. shares compounds with TAAR1 ag. actives 50% (n = 2,400). CHO-Ga16 parental, Fluo-8 calcium fluorescence; normalized to maximal ATP response, DMSO zero;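 active means activation above the run cutoff, the mean activation over all tested wells plus 3 SD, cut at about 12% in these data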;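 further: 0% = DMSO wells and 100% = maximal ATP response on the peak over basal ratio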
TAAR1 desensitize: counter-screen for human TAAR1 agonists: agonists that desensitize TAAR1; CHO RD-HGA16 hTAAR1, Fluo-8 calcium, beta-PEA response inhibition; actives 46% (n = 2,400); inhibition, % at 3 µM; shares compounds with TAAR1 ag; AID 651951;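 active means inhibition above the run cutoff, the mean inhibition of all test compounds plus 3 SD, cut at about 49% in these data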;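 further: beta-PEA stimulus applied at its EC80; loss of beta-PEA calcium signal after compound pretreatment read as receptor desensitization; 0% = DMSO with beta-PEA at EC80 and 100% = DMSO alone without agonist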
Ga16 nonsel ant: nonselective Ga16 antagonism, counter-screen; AID 651952; inhibition, % at 3 µM; CHO-Ga16 ATP-induced calcium, Fluo-8 fluorescence; shares compounds with TAAR1 ag; actives 39% (n = 2,400);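 active means inhibition above the plate's mean compound inhibition plus 3 SD, computed per plate, cut at about 22% in these data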;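 further: 0% = EC80 ATP with DMSO and 100% = DMSO wells without ATP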
* hit, by the source's call; / = not tested or not shown. The list is not random: actives were taken first. Their share in the collection is about 4%. Unless noted, no stated cut-off is given here; in the data, active means inhibition above about 22%; inactive means the rest.

SMILES	DAGLB inhibitor	TAAR1 ag	GPR7 antagonist	TAAR1 antagonist	MPTP block	DAGLB inh conf	Rh123 counter	others
CC1(C)CC(=O)C2=C(C1)c1c(ccc3ccccc13)NC2c1cc([N+](=O)[O-])cc([N+](=O)[O-])c1O (stereo unspecified)	42.2*	1.2	-3.6	-3.4	73.2*	38.7*	57.3*
CN1CCc2c(sc3nc(SCC(=O)N4CCOCC4)n(-c4ccc(Cl)cc4)c(=O)c23)C1	1.0	4.6	-13.0	-3.8	-0.5	/	/
Nc1ccc2nc(-c3ccccc3)[nH]c2c1	0.8	22.3	-2.0	-18.9	0.5	/	/
Cc1ccc(C)c(NC(=O)/C(C#N)=C/c2cn(CC(=O)NCc3ccco3)c3ccccc23)c1	46.1*	2.2	-3.8	102.8*	7.7	48.2*	/	nonsel antag count=5.8;TAAR1 antag conf=12.2;Ga16 ag counter-1=6.9;TAAR1 ag counter=6.1
CN(C)CCOC(=O)NC12CC3CC(CC(C3)C1)C2	-0.3	1.0	-3.1	-2.8	1.1	/	/
Cc1ccc(NC(=O)Nc2cccnc2)cc1NC(=O)Nc1cccnc1	37.1*	2.0	-12.8	49.9*	0.6	31.6	/	nonsel antag count=18.6;TAAR1 antag conf=35.3;Ga16 ag counter-1=3.5;TAAR1 ag counter=4.1
N#C/C(N=Nc1ccccc1O)=N\Nc1ccccc1O	41.2*	2.5	/	66.3*	126.5*	82.7*	44.0*
Cc1ccc(Oc2cnc3ccccc3n2)cc1	-5.5	23.9	-3.2	-9.1	1.0	/	/
O=[N+]([O-])c1ccc(/C=N/Nc2ccc3ccccc3c2)o1	47.7*	21.4	-8.7	75.8*	79.2*	63.4*	32.2*	nonsel antag count=52.0*;TAAR1 antag conf=64.6*;Ga16 ag counter-1=19.0*;TAAR1 ag counter=6.8
CCOC(=O)c1csc(-c2ccc(COC(=O)c3ccccc3)o2)n1	/	/	/	/	1.5	/	/
CCn1nc([N+](=O)[O-])c(C(C#N)c2nc3cc(C(F)(F)F)ccc3s2)c(Cl)c1=O (stereo unspecified)	60.1*	3.0	-8.0	1.2	113.9*	106.1*	12.2
CCN(CC)c1ccc(C(=C2C=CC(=[N+](CC)CC)C=C2)c2ccc(N(CC)CC)cc2)cc1	52.7*	49.6*	/	94.5*	137.1*	105.0*	74.4*	TAAR1 ag conf=68.4*;Ga16 ag counter-2=45.2*;TAAR1 desensitize=92.1*;Ga16 nonsel ant=84.3*
Nc1[nH]c(C(=O)c2ccccc2)c(-c2ccc3c(c2)OCO3)c1C(=O)NCCc1c[nH]c2ccccc12	/	6.0	/	15.5	/	/	/
